Assay results from the EternaBench riboswitch data.

Tested on: MS2 coat protein
Assay: apparent Kd, MS2 coat protein; higher = weaker binding; RNA-MaP array; FMN 200 µM where present
Summary of the method: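 The titrant was SNAP-549-labelled MS2 coat protein, run from 0.7 or 1.5 nM in doubling steps to 3 µM. It was applied to designs transcribed by stalled E. coli RNA polymerase on Illumina sequencing-chip clusters, without ligand first and then with constant ligand, in 100 mM Tris-HCl pH 7.5, 80 mM KCl, 4 mM MgCl2, BSA, DTT, yeast tRNA and Tween-20. The apparent Kd is the median of filtered per-cluster binding-curve fits, with green signal normalised to red-channel RNA signal and control-cluster median Fmax.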

[1] = designed as: OFF switch for flavin mononucleotide, no ligand
[2] = ligand present: flavin mononucleotide, designed as: OFF switch for flavin mononucleotide
[3] = designed as: ON switch for flavin mononucleotide, no ligand
[4] = ligand present: flavin mononucleotide, designed as: ON switch for flavin mononucleotide

Row | Sequence | apparent Kd [1] [nM] | apparent Kd [2] [nM] | apparent Kd [3] [nM] | apparent Kd [4] [nM]
1 | AUGAGGUUAGGAUAUACAUGAGGAUCACCCAUGUUGGAGAAGGAAAUGUAAGUAGCGAGUAGAAGGAACGGAGC | 47 | 43.4 |  | 
2 | GUAGCAUAAUCAGGAUAUUCAGCGAAUAGAUUGACAUGAGGAUCACCCAUGUGGCGAAAGCCUAGGGAGAAGGGAUAAUGCUAC |  |  | 405 | 42.1
3 | GAACAUGAGGAUCACCCAUGUUCUCCAGAAGGCCGUACAUUUAAAAGUGGAUGGAUUAGUGUUGCGGAGGAUAUGGAGGUGCAA |  |  | 72 | 17.8
4 | GCUGACGAUGUAGGAUAUCUCGACGAUAAGUCGAGAGAAGGACAUGAGGAUCACCCAUGUAACUCAACGUCAGCGAGGAAACUC | 17.8 | 20.6 |  | 
5 | CUGUUACAUGAGGAUCACCCAUGUAAGGAUAUCUGCCACUAGAGGGUCACUUUGGGAUGGAGAAGGUACACGGG | 34.6 | 68.6 |  | 
6 | AAGGCAAUGUCAUGCCCACCGGACAGAAGGCAAUGUGGGCAGCCCGACAUGAGGAUCACCCAUGUUGAGGAUAUGUCCCGUCCU | 2.72 | 2.85 |  | 
7 | UUUUAACAUGAGGAUCACCCAUGUGAGGAUAUCGAAAUUUAUAUUAAUAUUAAUAAUACGAGAAGGCACAUUUU | 80.7 | 79.8 |  | 
8 | UUGGUUGUCGUAGGAUAUGUAGGAUAUUCCUACAUGAGGAUCACCCAUGUUCGCAUGGAAGAAGGACAGAAGGACGAUGACCAC |  |  | 850 | 9.19
9 | ACGUUUUAUGCAGGAUAUUGACAUAUAUUUAAACAAGAAGGGCAUUACAUGAGGAUCACCCAUGUUAUCAUGGUAUUUAAGUUC | 64.1 | 63.2 |  | 
10 | GGACGUCUCAUUAACAUGAGGAUCACCCAUGUCAAAAGACAUGAGGAUAUGGAACCUAAUUGGUUCCAGAAGGCAUGGACGUCC |  |  | 802 | 62.6
11 | AUACAUGAGGAUCACCCAUGUAAUUAAUUAAUUAAUAAGAUCAAGGAUAUCAGCUCGAAUAGAGCUGAGAAGGUGAUCACAUGU |  |  | 240 | 266
12 | GUCAAGCUAGGAUAUACAUGAGGAUCACCCAUGUUAUCCUCGUGGGCAGUUUCUUCAUGUAGAAGGAGCAAAGG | 38 | 16.6 |  | 
13 | UGCAUGGUAGGAUAUACGGAACAUUAGGGUUUGUUGUGUGGACAUGAGGAUCACCCAUGUAGAAGGGCCGUGCU | 45.5 | 78.6 |  | 
14 | UGGUACUAGGGAGGAUAUGGGAAGAAACAUGAGGAUCACCCAUGUUUAAGAAUGCCGAGAGGCAACUAGAAGGCCCUAGUACCU |  |  | 9.75 | 4.99
15 | CUAUUGGCAGGAUAUGCUUUUUUUGACAUGAGGAUCACCCAUGUGAUGCAUUUUGGGUUUGCAGAAGGGCCUGAGU | 74.3 | 75.1 |  | 
16 | UGUUCUAUGUAGAAGGCCCAUAUCUGUAUUUAGGGAGGAUAUACAUGAGGAUCACCCAUGUGUAGAGCUGGUGGACUGGUCAGC | 13.6 | 38.9 |  | 
17 | UUUAGUUGCGGGCAGGAUAUGUAUUAAAAUACAUGAGGAUCACCCAUGUGUGGGUAUAACACCCAACAGAAGGGCCAAUCGCGAC |  |  | 132 | 18.3
18 | GGAUGACAAAGUCAUCCAAUUCGAACAUGAGGAUCACCCAUGUAGGAUAUGCUACACAAAGUGUAGCAGAAGGACAUGUGCUUU | 36.5 | 169 |  | 
19 | GGCUUAAACACAGGAUAUAGUCUUAGGGCGAGACUAGAAGGGUGAAGUUCUCAUACAUGAGGAUCACCCAUGUCACGGAGGCUA |  |  | 45.1 | 169
20 | GAUUACAUGAGGAUCACCCAUGUACAGGUGAUUCUCGGUACGAGAAGGGCGGAGGGUCACCACACGCAGGAUAUCGAGCAAAGG | 231 | 65.4 |  | 
21 | ACAUGAGGAUCACCCAUGUAGAAUGAAGAAGGUAGAUACUUGAGACUCACCCAUGUACAUAGGACUAAGGAUAUUCUAAUAAUU |  |  | 14.1 | 10.7
22 | UAUGGUAAAGUCAGGAUAUACGUACAUCGUUCUAGGUAGAAGGGACAUGAGGAUCACCCAUGUAUGGUAGUGUU | 106 | 107 |  | 
23 | CGUCGAUACCAGAAGGACAUGAGGAUCACCCAUGUAGGAUAUGGGUGACCGGGAUGGCAGACAUGGUGCCCGGGCACAUGCGAC |  |  | 70 | 9.82
24 | GCAUGACAUGUAGGAUAUCGAGCGCCGAGCGCUCGAGAAGGACAUGAGGAUCACCCAUGUAUUCCGAAUGAAUCAAGUCAUGCA | 14.3 | 16.2 |  | 
25 | CCUCCACAUGAGGAUCACCCAUGUCAGGAUAUCGUGUGCGCGUUUUCGGUCUUUCGCGCGAGAAGGGACGACUG | 27.3 | 28.4 |  | 
26 | GAUGAGAGAGGAUAUACAUGAGGAUCACCCAUGUAAUUUUCGGACAUGGAAGCCUGAUGUAGAAGGCUCGCAUG | 78.5 | 38.6 |  | 
27 | AUUUUAAUAUAGGAUAUCGAAUUUAUUAUUUAACGAGAAGGAUAAACAUGAGGAUCACCCAUGUGGUAUCAUGG | 126 | 117 |  | 
28 | CCAGCAAAAGUGAGGAUAUGCUGGUCCUUGGAUCAGCAGAAGGCACAUGAGGAUCACCCAUGUCGUGGAGCUGG | 26.2 | 55.3 |  | 

Row | Sequence | apparent Kd [1] [nM] | apparent Kd [2] [nM] | apparent Kd [3] [nM] | apparent Kd [4] [nM]
29 | CGGUACUGAGGAUAUACAUGAGGAUCACCCAUGUGUUCUAGCUAGCGUACUGGCAUUUGUAGAAGGCGGUGCUG | 15 | 56.4 |  | 
30 | AAUACAUGAGGAUCACCCAUGUUAUGAUCAAACAAUAUGAGUGAGGAUAUACUGAGUUAGUUAUGGUAGAAGGCACUGGGUUCA |  |  | 79.9 | 45.3
31 | AGUGACUACGUAGGAUAUUAAUUCAUGGACUACAUGAGGAUCACCCAUGUUUAUUUAACAUCAGCUAAGAAGGACGUGGUCACA |  |  | 16.6 | 8.5
32 | GCGGAACAUGAGGAUCACCCAUGUAUCCGAAAUAUGGACUCACAGGAUAUCCAGAGUUGCCAAUCGGAGAAGGGUGACUCCAGC |  |  | 14.4 | 8.29
33 | GGAGCACACAUUAACAUGAGGAUCACCCAUGUCAAAAGACAUGAGGAUAUGGAUCCGAAAAGGAUCCAGAAGGCAUGGAGCUCC |  |  | 169 | 10.5
34 | UUGGACGUCGUAGGAUAUGUAGGAUAUUCCUACAUGAGGAUCACCCAUGUUGACAUGGUAGAAGGACAGAAGGACGAUGUCCAU |  |  | 423 | 53.4
35 | GGGUACAUCGCAGGAUAUCAUGUAAAUACAUGAGGAUCACCCAUGUCGAUGGAGACAUCGGAGAUUGAGAAGGCCGAUGUACCG |  |  | 622 | 322
36 | AUUUUGUCAGGAUAUGACUAGAUGCACGAAAGUGCAUCUACUUAGAAGGGACAUGAGGAUCACCCAUGUAUUCC | 17.3 | 17.8 |  | 
37 | CGUCGCUGUCGAGAGGAUAUGCGGUGAUGGACAUGAGGAUCACCCAUGUUAGCGAUAGUAUCACGGUAGAAGGCUCUUACGACUG |  |  | 32.9 | 25.3
38 | GUCAGCUCGUGAGGAUAUACAUGUGCUGGAAACAGCACUAAUUAAUUCACAUGAGGAUCACCCAUGUAGAAGGCACGAGCUGAU | 16.2 | 17.8 |  | 
39 | GUAGCAUGCAGGCAGGAUAUUCAUAUUAAAACAUGAGGAUCACCCAUGUAGGCCAAAAGGCCUUGGGAGAAGGGCCACAUGCUAC |  |  | 636 | 45.7
40 | CAGUACGGAGGAUAUACAUGAGGAUCACCCAUGUGAGAAAUACUAGUGAGGUCGAUUAGUAGAAGGCUGUACUG | 40.5 | 579 |  | 
41 | CGUCAGUGAGGAUAUGGUGUCGUUUACAUGAGGAUCACCCAUGUUUCAUGGGACUAGAGACUAGAAGGUACUGACG | 97.4 | 266 |  | 
42 | UGGUACUAGGGAGGAUAUGGGAGGAUACAUGAGGAUCACCCAUGUUUAAGAAUGCCGAGAGGCAACUAGAAGGCCCUAGUACCU |  |  | 919 | 63.7
43 | GCAGCUAAUGCAGGAUAUCAGCACGUGUAGUGCUGAGAAGGGCACAUGAGGAUCACCCAUGUGAUCAAUUAAUUUUAAUGCUGC | 29 | 159 |  | 
44 | AGUGUCAUCGAGAAGGCCUCGACAUGAGGAUCACCCAUGUUGUUAUAUGGGAGGAUAUCGAUGAUACAGCUACGUUUCGUAGCA |  |  | 51.6 | 14.7
45 | ACCCAUGUCCAAGGAUAUGUACUCACAUGAGGAUCACCCAUGUAAAAGGGAGCAGAAGGUGGUACAUGUUAGAGAAUAAUAAAC |  |  | 129 | 11.4
46 | UGCCUGAGUCGAGGAUAUUAUGGAUCAAUUAAUACAUGAGGAUCACCCAUGUAAUUAAUUUAACAUGAGAAGGCGACUCAGGCU |  |  | 11.3 | 8.51
47 | AUAGUGCGCGAGAAGGACGUACCACAUGUGGAUCACCUAUAUAAGGAACGUAGGAUAUUGCACAUGAGGAUCACCCAUGUGGAU |  |  | 41.4 | 34.1
48 | CUCCUACAUGAGGAUCACCCAUGUCAGGAUAUCUCAGUGGCACCUAAAUUCGCCACCCAGAGAAGGGACGUGCA | 13.9 | 16.6 |  | 
49 | GUGCACAUUCGAGGAUAUCGGAGAGGAGUCCUUCGAGAAGGCGAUUCGUGCUGUGUUAUUCUGGACAUGAGGAUCACCCAUGUG |  |  | 50.8 | 27.8
50 | ACAUGUUUUACAGGAUAUGUUUUACAAUAAACAUUCAGUUAUUACGAUUAAACAGAAGGGUAUACAUGAGGAUCACCCAUGUAA | 17.1 | 15 |  | 
51 | UAAUGAGAGCAGGAUAUCUUAUAAAUGUAUGAAAGAGAAGGGCUCACAUGAGGAUCACCCAUGUGGUCCUAGAU | 34 | 163 |  | 
52 | UUUAAGUCAGGAUAUCGUUAAUUUAAUUGUUUGUUUUAGUUCGAGAAGGGACAUGAGGAUCACCCAUGUAAUUU | 34.3 | 38.9 |  | 
53 | UCACGGGACUAAGGAUAUACAUGAUCCAUUUUUGUAGAAGGUAGAAUGUUAGAUCAUAAACUAAACAUGAGGAUCACCCAUGUU | 23.5 | 22.5 |  | 
54 | GCACAUGGCAUAGGAUAUAGAACUAUACUUUAUAUAGGUAGUUACACUUAACUAGAAGGAUGAUACAUGAGGAUCACCCAUGUA |  |  | 16.8 | 14.5
55 | GGAUGACAAAGUCAUCCAAUUCGAACAUGAGGAUCACCCAUGUAGGAUAUGCUACACAAAGUGUAGCAGAAGGACAUGUGCCUU | 30.7 | 183 |  | 
